NSD2 inh: NSD2 (human) methyltransferase inhibition. NSD2 peptide methylation, AlphaScreen, 120 min. inhibition, % at 12.5 µM. actives 0.54% (n = 310,000). AID 743445
dFosB act-1: mouse delta FosB homodimer activation; activation, % at 25 µM; P13346; actives 0.99% (n = 340,000); purified delta FosB, TAMRA-CDK5 oligo fluorescence polarization; percent of positive-control signal above neutral wells;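 active means mean activation above about 17%, with every replicate also reaching it, limit read from the data, passing the limit was not always enough; inconclusive means only one of the two conditions met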
Target sequence (P13346 whole entry, looked up): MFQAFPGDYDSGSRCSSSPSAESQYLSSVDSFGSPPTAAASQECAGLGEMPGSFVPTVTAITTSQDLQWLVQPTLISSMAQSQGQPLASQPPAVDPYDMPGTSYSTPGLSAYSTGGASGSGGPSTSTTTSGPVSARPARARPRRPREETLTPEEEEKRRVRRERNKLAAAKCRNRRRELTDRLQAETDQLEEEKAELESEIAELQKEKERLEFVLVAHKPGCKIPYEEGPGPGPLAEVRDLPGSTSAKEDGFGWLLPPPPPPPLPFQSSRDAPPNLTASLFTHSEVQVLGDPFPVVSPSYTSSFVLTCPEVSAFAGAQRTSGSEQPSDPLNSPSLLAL
SR-BI uptake up: SR-BI HDL lipid transfer activation | CHO ldlA[mSR-BI] cells, DiI-HDL uptake fluorescence, 3 h; 100 = double the neutral-control signal | actives 0.096% (n = 320,000) | AID 504775 | activation, % at 12.5 µM;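 active means mean replicate activation of at least 60% and every replicate at or above 60%; inconclusive means mean or all-replicate condition met, but not both; inactive means mean below 60% and not all replicates reaching 60%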;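 further: 0% = median plate neutral-control signal and 100% = twice that signal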
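System: CHO ldlA[mSR-BI] cells / Medium: HEPES-buffered (25 mM, pH 7.4) F12 plus 0.5% BSA / Probe or stimulus: labelled HDL, 10 µg/mL / Doses: single compound concentration, delivered by pin transfer / Schedule: 3 h, 37 °C / Measured by: DiI fluorescence, bottom read / Measure: cell-associated DiI fluorescence as measure of HDL uptake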
CDK5 p35 inh: blocks human CDK5/p35 kinase activity; Q00535+Q15078; Recombinant CDK5/p35, ADP-Glo luminescence, 60 min; inhibition, % at 10 µM; actives 0.01% (n = 330,000);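 active means highest replicate inhibition of at least 50% and at least 75% of replicates reaching 50%; inconclusive means only one of the two criteria met; inactive means both criteria failed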;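 further: plate controls were DMSO neutral control for no effect and GW8510 at 10 µM for full effect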
SR-BI DiI inh: inhibitors of mouse SR-BI mediated HDL lipid uptake | Q61009 | ldlA[mSR-BI] CHO cells, DiI-HDL uptake fluorescence, 3 h | inhibition, % at 12.5 µM | actives 0.96% (n = 320,000);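 active means mean replicate inhibition of at least 70% and a set share of replicates each scoring 70 or more; inconclusive means meets just one of the two criteria; inactive means fails both criteria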;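 further: 0% = median of neutral control wells and 100% = median of positive control wells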
Dyrk1A ADPGlo: blocks rat Dyrk1A kinase activity | inhibition, % at 12.5 µM | actives 0.43% (n = 310,000) | ADP-Glo luminescence, NFATc1 peptide | AID 504441 | Q63470;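 further: plate controls were vehicle with enzyme for no effect and no enzyme for full effect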
dFosB act-2: enhances mouse delta FosB homodimer binding to DNA; shares compounds with dFosB act-1; purified delta FosB, TAMRA-CDK5 oligo fluorescence polarization; normalised: neutral wells 0, positive control 100; activation, % at 24.9 µM; 2,400 tested, under 10 active; AID 588690;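 active means highest replicate activation at or above 34% and every replicate reaching that threshold; inconclusive means meets only one of the two criteria; inactive means meets neither criterion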;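 further: higher polarization means more probe DNA bound by delta FosB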
* marks the source's active call; other numbers are inactive results; ? = inconclusive; nt = no result given. Most compounds without a hit are left out; they make up all but 2.5% or so of the library. Unless noted, no stated cut-off is given here; in the data, active means inhibition above about 50%; inactive means the rest.

SMILES | NSD2 inh | dFosB act-1 | SR-BI uptake up | CDK5 p35 inh | SR-BI DiI inh | Dyrk1A ADPGlo | dFosB act-2
CC(C)CCC1(C)NC(=O)N(CC(=O)NCC(=O)Nc2ccc(F)c(F)c2F)C1=O (stereo unspecified) | -2 | -3 | -2 | 1 | 2 | nt | nt
CC(=O)c1c(C)[nH]c(C(=O)OCC(=O)Nc2ccc(Cl)c(S(=O)(=O)N(C)C)c2)c1C | -1 | -18 | nt | 1 | nt | 6 | nt
CNc1ccccc1C(=O)OCC(=O)Nc1ccc2c(c1)OCO2 | 1 | -1 | 16 | -1 | -16 | -12 | nt
CC(=O)c1c(C)[nH]c(C(=O)OCC(=O)N2CCc3ccccc32)c1C | -3 | 29* | -41 | 0 | 41 | -8 | 8
Cc1cc(C)c(C(=O)COC(=O)c2nn(C)c(=O)c3ccccc23)cc1C | 0 | -13 | -44 | -1 | 44 | nt | nt
COc1cc2c(C(=O)N3CCN(C)CC3)c(C)n(-c3ccccc3)c2cc1Br | 6 | 1 | 16 | 2 | -16 | 1 | nt
COc1ccc2ccccc2c1/C=N/NC(=S)Nc1cc(S(=O)(=O)N2CCOCC2)ccc1N1CCOCC1 | -4 | 6 | 17 | 0 | -17 | -8 | nt
COc1cc(C2(c3ccc(O)c(OC)c3)C(=O)Nc3c(C)cc(Br)cc32)ccc1O | 1 | -15 | 8 | 0 | -8 | 15 | nt
COC(=O)C1=C(COc2ccccc2)NC(=O)NC1c1ccc(Br)cc1 (stereo unspecified) | nt | 35* | -45 | 1 | 45 | 46 | 2
COc1cc(-c2cc3nc(C)c(C)c(=O)n3[nH]2)cc(OC)c1OC | -3 | 22* | -5 | -2 | 5 | -4 | 5
CCc1nnc(NC(=O)c2cccc(S(=O)(=O)N3CCc4ccccc43)c2)s1 | 0 | 34* | 12 | -2 | -12 | -2 | 0
O=C(Nc1nnc(C2CC2)s1)c1cccc(S(=O)(=O)N2CCc3ccccc32)c1 | -3 | 51* | 2 | 0 | -2 | -5 | 1
COc1ccc(NC(=O)CSc2nc3ccccc3c(=O)n2CCC(=O)N2CCCCC2)cc1 | 1 | -18 | 5 | -4 | -5 | nt | nt
CCOc1ccc(-n2c(COc3ccccc3)nnc2SCc2nc3ccccc3[nH]2)cc1 | -3 | nt | nt | nt | nt | nt | nt
CC(C)C[C@@H](CN1CCC[C@@H]1CN1C(=O)C(=O)NC[C@@H]1Cc1ccccc1)N1C[C@H](Cc2ccc(O)cc2)N(CC2CCCCC2)C(=O)C1=O | nt | -23 | -6 | -6 | 6 | nt | nt
CC1CCCN(C(=O)CN(c2ccccc2)S(=O)(=O)c2ccc(F)cc2)C1 (stereo unspecified) | -5 | -10 | 27 | -1 | -27 | nt | nt
CCc1ccc(C2CC3C(CN2S(=O)(=O)c2ccc(C)cc2)[C@@H](O)C[C@@H](c2ccc(CC)cc2)N3S(=O)(=O)c2ccc(C)cc2)cc1 (stereo partly specified) | -3 | nt | nt | nt | nt | nt | nt
COc1ccc(CN(C(=O)c2snc(C(N)=O)c2N)C(C(=O)NC2CCCC2)c2ccco2)cc1 (stereo unspecified) | -6 | -11 | nt | -2 | nt | -3 | nt
Cn1cc(Cl)c(/C(N)=N/OC(=O)c2ccccc2C(F)(F)F)n1 | nt | -7 | 1 | 0 | -1 | 2 | nt
Cc1ccc(NC(=O)c2cc(-c3ccccc3O)n[nH]2)cc1Cl | -1 | 41* | -21 | -1 | 21 | -2 | -7
Cc1cc(C)cc(NC(=O)C2CCN(S(=O)(=O)c3ccc4[nH]c(=O)ccc4c3)CC2)c1 | nt | 46* | -6 | 1 | 6 | 1 | -5
CC(=O)c1ccc(NC2=C(N3CCOCC3)C(=O)c3ccccc3C2=O)cc1 | nt | -10 | -11 | 1 | 11 | 4 | nt
O=C(Cn1nc(-c2ccccc2)ccc1=O)Nc1ccc(NC(=O)c2ccccn2)cc1 | 2 | 25* | -75 | -2 | 75* | 2 | 0
Cc1sc2nc(COC(=O)CNC(=O)c3ccccc3Cl)[nH]c(=O)c2c1C | -1 | nt | nt | nt | nt | nt | nt
CCCN=Cc1c(CCC)[nH]n(-c2nc3ccccc3s2)c1=O | nt | -3 | -44 | 1 | 44 | -7 | nt
SMILES | NSD2 inh | dFosB act-1 | SR-BI uptake up | CDK5 p35 inh | SR-BI DiI inh | Dyrk1A ADPGlo | dFosB act-2
CCOC(=O)c1cc2c(N)c(C(=O)c3ccc(Br)cc3)sc2[nH]c1=O | -3 | 22* | nt | -3 | nt | 8 | 0
O=C(Nc1nc2c(s1)CN(Cc1ccccc1)CC2)c1cccc(S(=O)(=O)N2CCc3ccccc32)c1 | -4 | 74* | -36 | 0 | 36 | -2 | -19
O=C(Cn1cnc2c(oc3nc4c(cc32)CCCC4)c1=O)Nc1cccc(Cl)c1 | -3 | 20* | 6 | nt | -6 | nt | -1
CC(=O)Nc1ccc(NC(=O)CC2Nc3cccc4cccc(c34)NC2=O)cc1 (stereo unspecified) | 8 | -7 | -12 | 0 | 12 | -1 | nt
Cc1cnc(NC(=O)c2ccc(-c3ccc([N+](=O)[O-])cc3)o2)s1 | 0 | 60* | -5 | -2 | 5 | 0 | 2
COc1ccc(-n2c(SCC(=O)N3CCc4ccccc43)nnc2-c2c[nH]c3ccccc23)cc1 | nt | 49* | -2 | 0 | 2 | -2 | 3
O=C(OCC(=O)N1CCc2ccccc21)c1n[nH]c(=O)c2ccccc12 | 1 | 38* | 1 | 0 | -1 | nt | -1
COc1cc(OC)cc(C(=O)NCC(C)NC(=O)c2cc(OC)cc(OC)c2)c1 (stereo unspecified) | 4 | -15 | 5 | 0 | -5 | nt | nt
Cc1ccc2nc(-c3cccnc3SCC(=O)N3c4ccccc4CC3C)[nH]c2c1 (stereo unspecified) | 0 | 29* | -48 | -1 | 48 | -22 | 2
Cc1ccc(C)c(Cn2c(=O)n(-c3ccc(CC(=O)NCc4ccco4)cc3)c(=O)c3sccc32)c1 | nt | 30* | -7 | -1 | 7 | 0 | -1
COc1cc(OC)c(C(=O)NC2CCCc3ccccc32)cc1OC (stereo unspecified) | 0 | 1 | -14 | -1 | 14 | -4 | nt
CC(=O)c1cccc(S(=O)(=O)N2CCC(C(=O)OC3CCOC3=O)CC2)c1 (stereo unspecified) | -1 | -7 | 9 | -1 | -9 | -1 | nt
O=C(Cn1nc(C(=O)O)c2ccccc2c1=O)Nc1cccc(S(=O)(=O)N2CCOCC2)c1 | 5 | -19 | 28 | -2 | -28 | 5 | nt
O=C(Nc1nc(-c2ccc3ccccc3c2)cs1)c1ccc(N2C(=O)CCC2=O)cc1 | nt | 45* | -39 | 0 | 39 | 4 | -2
Cc1nc(Cc2nnc(SCC(=O)N3CCN(c4ccccc4)CC3)o2)cs1 | -3 | -2 | -5 | 0 | 5 | 3 | nt
COc1cccc(-c2sc3ccc(OC)cc3c2-c2ccc(OCCN3CCCC3)cc2)c1 | nt | -8 | 13 | -2 | -13 | 19 | nt
COc1ccc(/C=N/NC(=O)c2ccc(COc3ccccc3Cl)o2)cc1 | 0 | 28* | 3 | 0 | -3 | -2 | 8
CNc1ccc(C(=O)OCC(=O)NCc2ccc3c(c2)OCO3)cc1[N+](=O)[O-] | 1 | 36* | 15 | -1 | -15 | nt | -1
O=C(Nc1ccccc1N1CCOCC1)C1=NN(c2c(F)c(F)cc(F)c2F)C(=O)CC1 | -4 | -10 | 7 | 0 | -7 | -2 | nt
